Measured values published in ChEMBL document CHEMBL1122179, “1-(alkylamino)isochromans: hypotensives with peripheral and central activities” (J Med Chem, 1982).
The source made the active and inactive calls. The rule behind the calls is not given here.

Experiments:
Rattus norvegicus [1] = experiment: Delta BP refers to oral hypotensive activity of compound which is evaluated at 4 hr and 24 hr in restrained, normotensive conscious rats at a dose of 50 mg/kg; -19/-9; type: functional
Procedure, shortened: (§1)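 Female Sprague-Dawley rats, normotensive, restrained in a towel. Blood pressure was read directly via chronic indwelling aortic cannulas exteriorized at the nape, before and 4 and 24 h after an oral dose suspended in carboxymethylcellulose (10 mL/kg). Values from two animals were averaged at each time; a mean change of at least 5 mmHg was taken as significant (p < 0.05).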

Rattus norvegicus [2] = experiment: Delta BP refers to oral hypotensive activity of compound which is evaluated at 4 hr and 24 hr in restrained, normotensive conscious rats at a dose of 50 mg/kg; type: functional, organism-based; set-up: dose 50 mg/kg; procedure, shortened: as §1
Rattus norvegicus [3] = experiment: Delta BP refers to oral hypotensive activity of compound which is evaluated at 4 hr and 24 hr in restrained, normotensive conscious rats at a dose of 50 mg/kg; -8/-1; type: functional; procedure, shortened: as §1
Rattus norvegicus [4] = experiment: Delta BP refers to oral hypotensive activity of compound which is evaluated at 4 hr and 24 hr in restrained, normotensive conscious rats at a dose of 15 mg/kg; -13/-14; type: functional; procedure, shortened: as §1
Rattus norvegicus [5] = experiment: Delta BP refers to oral hypotensive activity of compound which is evaluated at 4 hr and 24 hr in restrained, normotensive conscious rats at a dose of 50 mg/kg; -12/-5; type: functional; procedure, shortened: as §1
Rattus norvegicus [6] = experiment: Delta BP refers to oral hypotensive activity of compound which is evaluated at 4 hr and 24 hr in restrained, normotensive conscious rats at a dose of 50 mg/kg; -22/-25; type: functional; procedure, shortened: as §1
Rattus norvegicus [7] = experiment: Delta BP refers to oral hypotensive activity of compound which is evaluated at 4 hr and 24 hr in restrained, normotensive conscious rats at a dose of 50 mg/kg; -16/3; type: functional; conditions: dose 15 mg/kg, in the assay text read “dose of 15 mg/kg” for “dose of 50 mg/kg”; procedure, shortened: as §1
Rattus norvegicus [8] = experiment: Delta BP refers to oral hypotensive activity of compound which is evaluated at 4 hr and 24 hr in restrained, normotensive conscious rats at a dose of 50 mg/kg; -16/-26; type: functional; procedure, shortened: as §1
Rattus norvegicus [9] = experiment: Delta BP refers to oral hypotensive activity of compound which is evaluated at 4 hr and 24 hr in restrained, normotensive conscious rats at a dose of 50 mg/kg; -4/-10; type: functional; procedure, shortened: as §1
Rattus norvegicus [10] = experiment: Delta BP refers to oral hypotensive activity of compound which is evaluated at 4 hr and 24 hr in restrained, normotensive conscious rats at a dose of 50 mg/kg; -3/-1; type: functional; procedure, shortened: as §1
Rattus norvegicus [11] = experiment: Delta BP refers to oral hypotensive activity of compound which is evaluated at 4 hr and 24 hr in restrained, normotensive conscious rats at a dose of 50 mg/kg; -8/-10; type: functional; procedure, shortened: as §1
Rattus norvegicus [12] = experiment: Delta BP refers to oral hypotensive activity of compound which is evaluated at 4 hr and 24 hr in restrained, normotensive conscious rats at a dose of 50 mg/kg; -9/-10; type: functional; procedure, shortened: as §1
Rattus norvegicus [13] = experiment: Delta BP refers to oral hypotensive activity of compound which is evaluated at 4 hr and 24 hr in restrained, normotensive conscious rats at a dose of 50 mg/kg; -4/-2; type: functional; procedure, shortened: as §1
Rattus norvegicus [14] = experiment: Delta BP refers to oral hypotensive activity of compound which is evaluated at 4 hr and 24 hr in restrained, normotensive conscious rats at a dose of 50 mg/kg; 3/2; type: functional; procedure, shortened: as §1
Rattus norvegicus [15] = experiment: Delta BP refers to oral hypotensive activity of compound which is evaluated at 4 hr and 24 hr in restrained, normotensive conscious rats at a dose of 50 mg/kg; 2/2; type: functional; procedure, shortened: as §1
Rattus norvegicus [16] = experiment: Delta BP refers to oral hypotensive activity of compound which is evaluated at 4 hr and 24 hr in restrained, normotensive conscious rats at a dose of 50 mg/kg; -20/-5; type: functional; procedure, shortened: as §1
Rattus norvegicus [17] = experiment: Delta BP refers to oral hypotensive activity of compound which is evaluated at 4 hr and 24 hr in restrained, normotensive conscious rats at a dose of 50 mg/kg; -17/-16; type: functional; procedure, shortened: as §1
Rattus norvegicus [18] = experiment: Delta BP refers to oral hypotensive activity of compound which is evaluated at 4 hr and 24 hr in restrained, normotensive conscious rats at a dose of 50 mg/kg; -15/3; type: functional; procedure, shortened: as §1

SMILES: COc1cc2c(cc1OC)C(CCN1CCN(c3ccccc3C)CC1)OCC2 (stereo not given)
- Delta blood pressure (Rattus norvegicus [1]): -19 mmHg

SMILES: COc1cc2c(cc1OC)C(CCCN1CCN(c3cccc(C(F)(F)F)c3)CC1)(c1ccc(F)cc1)OCC2 (stereo not given)
- Delta blood pressure (Rattus norvegicus [2]): inactive

SMILES: COc1cc2c(cc1OC)C(C)(CCCN1CCN(c3ccc(Cl)cc3)CC1)OCC2 (stereo not given)
- Delta blood pressure (Rattus norvegicus [3]): -8 mmHg

SMILES: COc1cc2c(cc1OC)C(CCN1CCN(c3cccc(Cl)c3)CC1)OC(C)(C)C2 (stereo not given)
- Delta blood pressure (Rattus norvegicus [2]): inactive

SMILES: COc1cc2c(cc1OC)C(CCN1CCN(c3ccccn3)CC1)OCC2 (stereo not given)
- Delta blood pressure (Rattus norvegicus [4]): -13 mmHg
- Delta blood pressure (Rattus norvegicus [5]): -12 mmHg

SMILES: COc1cc2c(cc1OC)C(CCCN1CCN(c3ccc(F)cc3)CC1)(c1ccc(F)cc1)OCC2 (stereo not given)
- Delta blood pressure (Rattus norvegicus [6]): -22 mmHg
- Delta blood pressure (Rattus norvegicus [7]): -16 mmHg

SMILES: COc1cc2c(cc1OC)C(C)(CCN1CCN(c3ccc(F)cc3)CC1)OCC2 (stereo not given)
- Delta blood pressure (Rattus norvegicus [8]): -16 mmHg

SMILES: COc1cc2c(cc1OC)C(C)(C)COC2CCN1CCN(c2cccc(Cl)c2)CC1 (stereo not given)
- Delta blood pressure (Rattus norvegicus [9]): -4 mmHg

SMILES: COc1cc2c(cc1OC)C(C)(CCN1CCN(c3ccccc3Cl)CC1)OCC2 (stereo not given)
- Delta blood pressure (Rattus norvegicus [10]): -3 mmHg

SMILES: COc1cc2c(cc1OC)C(C)(CCN1CCN(c3ccc(Cl)cc3)CC1)OCC2 (stereo not given)
- Delta blood pressure (Rattus norvegicus [11]): -8 mmHg

SMILES: COc1cc2c(cc1OC)C(C)(CCN1CCN(c3ccccc3OC)CC1)OCC2 (stereo not given)
- Delta blood pressure (Rattus norvegicus [12]): -9 mmHg

SMILES: COc1cc2c(cc1OC)C(CN1CCN(c3ccccn3)CC1)OCC2 (stereo not given)
- Delta blood pressure (Rattus norvegicus [2]): inactive

SMILES: COc1cc2c(cc1OC)C(CCCN1CCN(c3ccccc3Cl)CC1)(c1ccc(F)cc1)OCC2 (stereo not given)
- Delta blood pressure (Rattus norvegicus [2]): inactive

SMILES: COc1cc2c(cc1OC)C(CCN1CCN(c3ccccc3Cl)CC1)OC(C)(C)C2 (stereo not given)
- Delta blood pressure (Rattus norvegicus [2]): inactive

SMILES: COc1cc2c(cc1OC)C(C)(CCCN1CCN(c3ccccc3)CC1)OCC2 (stereo not given)
- Delta blood pressure (Rattus norvegicus [13]): -4 mmHg

SMILES: COc1cc2c(cc1OC)C(C)(CCN1CCN(c3cccc(C(F)(F)F)c3)CC1)OCC2 (stereo not given)
- Delta blood pressure (Rattus norvegicus [2]): inactive

SMILES: COc1cc2c(cc1OC)C(CCN1CCN(c3ccccn3)CC1)OC(C)(C)C2 (stereo not given)
- Delta blood pressure (Rattus norvegicus [2]): inactive

SMILES: COc1cc2c(cc1OC)C(CCN1CCN(c3ccccc3Cl)CC1)OCC2 (stereo not given)
- Delta blood pressure (Rattus norvegicus [14]): 3 mmHg

SMILES: COc1cc2c(cc1OC)C(C)(CCN1CCN(c3ccccn3)CC1)OCC2 (stereo not given)
- Delta blood pressure (Rattus norvegicus [2]): inactive

SMILES: COc1cc2c(cc1OC)C(C)(CCN1CCN(c3cccc(Cl)c3)CC1)OCC2 (stereo not given)
- Delta blood pressure (Rattus norvegicus [2]): inactive

SMILES: COc1cc2c(cc1OC)C(CN1CCN(c3cccc(C(F)(F)F)c3)CC1)OCC2 (stereo not given)
- Delta blood pressure (Rattus norvegicus [15]): 2 mmHg

SMILES: COc1cc2c(cc1OC)C(CCCN1CCN(c3ccccc3OC)CC1)(c1ccc(F)cc1)OCC2 (stereo not given)
- Delta blood pressure (Rattus norvegicus [2]): inactive

SMILES: COc1cc2c(cc1OC)C(C)(CCN1CCN(c3ccccc3C)CC1)OCC2 (stereo not given)
- Delta blood pressure (Rattus norvegicus [2]): inactive

SMILES: COc1cc2c(cc1OC)C(CCCN1CCN(c3ccc(Cl)cc3)CC1)(c1ccc(F)cc1)OCC2 (stereo not given)
- Delta blood pressure (Rattus norvegicus [2]): inactive

SMILES: COc1cc2c(cc1OC)C(CN1CCN(c3ccccc3)CC1)OCC2 (stereo not given)
- Delta blood pressure (Rattus norvegicus [16]): -20 mmHg

SMILES: COc1cc2c(cc1OC)C(C)(CCCN1CCN(c3ccccc3OC)CC1)OCC2 (stereo not given)
- Delta blood pressure (Rattus norvegicus [2]): inactive

SMILES: COc1cc2c(cc1OC)C(CCN1CCN(c3ccccc3OC)CC1)OC(C)(C)C2 (stereo not given)
- Delta blood pressure (Rattus norvegicus [17]): -17 mmHg
- Delta blood pressure (Rattus norvegicus [18]): -15 mmHg
